From ChEMBL document CHEMBL1157747, “Discovery, structure-activity relationships, pharmacokinetics, and efficacy of glucokinase activator (2R)-3-cyclopentyl-2-(4-methanesulfonylphenyl)-N-thiazol-2-yl-propionamide (RO0281675)” (J Med Chem, 2010) come the findings set out here.

Values after ≈ are worked out from the molar mass of the structure shown. Active and inactive are the calls of the source. The calls are words filed in the database; no cut-off is given here.

The subject of one series is Glucokinase (Homo sapiens). The series can be described thus: Activity of glucokinase assessed as stimulatory concentration required to increase 1.5 fold enzymatic activity.
Conditions: not given
As for `CNC(=O)NC(=O)C(CC1CCCC1)c1ccccc1` (stereo unspecified), the Activity amounted to 28.2 µM.

As for `CCOC(=O)c1csc(NC(=O)C(CC2CCCC2)c2ccc(Cl)c(Cl)c2)n1` (stereo unspecified), the Activity came to 2.7 µM.

With `NC(=O)NC(=O)C(CC1CC1)c1ccc(Cl)c(Cl)c1` (stereo unspecified), the Activity is 40 µM.

As for `CCOC(=O)c1cnc(NC(=O)C(CC2CCCC2)c2ccc(Cl)c(Cl)c2)s1` (stereo unspecified), the Activity amounted to 8 µM.

For `O=C(Nc1nccs1)C(CC1CCCC1)c1ccc(Cl)c(Cl)c1` (stereo unspecified), the Activity came to 0.94 µM.

With `O=C(Nc1nccs1)C(CC1CCCC1)c1ccc(Cl)cc1` (stereo unspecified), the Activity came out at 3.1 µM.

As for `CCOC(=O)Cc1csc(NC(=O)C(CC2CCCC2)c2ccc(Cl)c(Cl)c2)n1` (stereo unspecified), the Activity was found to be 0.61 µM.

As to `NC(=O)NC(=O)C(CC1CCCCC1)c1ccc(Cl)c(Cl)c1` (stereo unspecified), the Activity amounted to 8.9 µM.

Regarding `C[S+]([O-])c1ccc(C(CC2CCCC2)C(=O)Nc2nccs2)cc1` (stereo unspecified), the Activity turned out to be 2.2 µM.

As for `O=C(NCCO)NC(=O)C(CC1CCCC1)c1ccc(Cl)c(Cl)c1` (stereo unspecified), the Activity is 3.4 µM.

Turning to `CC(C)CNC(=O)NC(=O)C(CC1CCCC1)c1ccc(Cl)c(Cl)c1` (stereo unspecified), the Activity worked out at 6.3 µM.

Consider `CCOC(=O)CNC(=O)NC(=O)C(CC1CCCC1)c1ccc(Cl)c(Cl)c1` (stereo unspecified), for which the Activity came out at 1.3 µM.

`O=C(Nc1nccs1)C(CC1CCCC1)c1cccc(S(=O)(=O)C(F)(F)F)c1` (stereo unspecified): the Activity worked out at 1.4 µM.

`COC(=O)CCNC(=O)NC(=O)C(CC1CCCC1)c1ccc(Cl)c(Cl)c1` (stereo unspecified): the Activity was determined as 3.2 µM.

For `CNC(=O)NC(=O)C(CC1CCCC1)c1cccc(Cl)c1` (stereo unspecified), the Activity stood at 3.7 µM.

For `CNC(=S)NC(=O)C(CC1CCCC1)c1ccc(Cl)c(Cl)c1` (stereo unspecified), the Activity stood at 3.8 µM.

In the case of `CCCNC(=O)NC(=O)C(CC1CCCC1)c1ccc(Cl)c(Cl)c1` (stereo unspecified), the Activity amounted to 1.3 µM.

As to `COC(=O)c1csc(NC(=O)C(CC2CCCC2)c2ccc(Cl)c(Cl)c2)n1` (stereo unspecified), the Activity was determined as 0.5 µM.

As for `COC(=O)CNC(=O)NC(=O)C(CC1CCCC1)c1ccc(Cl)c(Cl)c1` (stereo unspecified), the Activity came out at 0.55 µM.

`CNC(=O)NC(=O)C(CC1CCCC1)c1ccc(SC)cc1` (stereo unspecified): the Activity was 3.2 µM.

With `CNC(=O)NC(=O)C(CC1CCCC1)c1ccc(Cl)cc1` (stereo unspecified), the Activity was determined as 5.4 µM.

Turning to `C=CCNC(=O)NC(=O)C(CC1CCCC1)c1ccc(Cl)c(Cl)c1` (stereo unspecified), the Activity amounted to 1.3 µM.

With `CNC(=O)NC(=O)C(CC1CCCC1)c1ccc(Cl)c(Cl)c1` (stereo unspecified), the Activity came to 1 µM.

As to `O=C(Nc1nc(CCO)cs1)C(CC1CCCC1)c1ccc(Cl)c(Cl)c1` (stereo unspecified), the Activity was determined as 0.84 µM.

System in the next series: not listed separately
Kind of series: Cmax in CD rat at 30 mg/kg, po. It counts as ADME, organism-based. Set-up: dose 30 mg/kg, route oral. The conditions noted are these: in vivo.
By Cmax is commonly meant the peak of the concentration-time curve. For the compound `CS(=O)(=O)c1ccc([C@@H](CC2CCCC2)C(=O)Nc2nccs2)cc1` [Ro-281675], the Cmax stood at 4300 µg/mL.

A further series has as its system Glucokinase (Homo sapiens). Kind of series: Activity of glucokinase at 30 uM.
Conditions: not given
As for `O=C(Nc1nccs1)C(Cc1ccccc1)c1ccc(Cl)c(Cl)c1` (stereo unspecified), the outcome was inactive.

Consider `O=C1NCCN1C(=O)C(CC1CCCC1)c1ccc(Cl)c(Cl)c1` (stereo unspecified), for which the outcome was inactive.

Consider `CCCCNC(=O)NC(=O)C(CC1CCCC1)c1ccc(Cl)c(Cl)c1` (stereo unspecified), for which the outcome was inactive.

On to `CNC(=O)NC(=O)C(CCC1CCCC1)c1ccc(Cl)c(Cl)c1` (stereo unspecified), for which the result was inactive.

In the case of `CC(C)CC(C(=O)NC(=O)N(C)C)c1ccc(Cl)c(Cl)c1` (stereo unspecified), the outcome was inactive.

Regarding `O=C(O)CCNC(=O)NC(=O)C(CC1CCCC1)c1ccc(Cl)c(Cl)c1` (stereo unspecified), the outcome was inactive.

Take `N=C(N)NC(=O)C(CC1CCCC1)c1ccc(Cl)c(Cl)c1` (stereo unspecified): the result was inactive.

Regarding `CNC(=O)N(C)C(=O)C(CC1CCCC1)c1ccc(Cl)c(Cl)c1` (stereo unspecified), the outcome was inactive.

System in a further series: not listed separately
Kind of series: AUC (0 to infinity) in CD rat at 5 mg/kg, iv. It counts as ADME, organism-based. Details: time infinity, dose 5 mg/kg, route intravenous. Conditions: plasma.
One may read the AUC(0-inf) as total exposure, with the tail of the curve extrapolated. A higher AUC(0-inf) goes with high exposure. In turn, `CS(=O)(=O)c1ccc([C@@H](CC2CCCC2)C(=O)Nc2nccs2)cc1` [Ro-281675] gave a total exposure AUC(0-inf) of 2770 ng·h/mL.

System in another series: not listed separately
The series can be described thus: Aqueous solubility of the compound. It counts as physicochemical.
Conditions: not given
By solubility is commonly meant the concentration that dissolves in the medium under given conditions. Higher therefore signals much dissolved substance. Compound `O=C(Nc1nccs1)C(CC1CCCC1)c1ccc(Cl)c(Cl)c1` (stereo unspecified) displayed a solubility of 5 µg/mL (≈ 13.5 µM).

Regarding `COC(=O)c1csc(NC(=O)C(CC2CCCC2)c2ccc(Cl)c(Cl)c2)n1` (stereo unspecified), the concentration in solution (solubility) came to 24 µg/mL (≈ 56.2 µM). Compared with the last compound, the solubility is about 4.8-fold higher.

System in another series: not listed separately
The series can be described thus: Tmax in CD rat at 30 mg/kg, po. Type of series: ADME, organism-based. Set-up: dose 30 mg/kg, route oral. The conditions noted are these: in vivo.
Broadly, the Tmax is the time from dosing to the highest level. Consider `CS(=O)(=O)c1ccc([C@@H](CC2CCCC2)C(=O)Nc2nccs2)cc1` [Ro-281675], for which the Tmax is 4.7 h.

System in another series: not listed separately
Kind of series: Oral bioavailability in CD rat at 10 mg/kg. It counts as ADME, organism-based. Conditions: in vivo.
The term bioavailability denotes the share of a dose that reaches the circulation, judged against a reference dose that is usually intravenous. A lower bioavailability goes with little systemic uptake. Compound `CS(=O)(=O)c1ccc([C@@H](CC2CCCC2)C(=O)Nc2nccs2)cc1` [Ro-281675] displayed a bioavailability of 92.8%.

System in the next series: not listed separately
The series can be described thus: Clearance in CD rat at 5 mg/kg, iv. Type of series: ADME, organism-based. Details: dose 5 mg/kg, route intravenous. The conditions noted are these: in vivo.
What is called clearance is a measure of how efficiently the substance is removed, as volume per time. Lower therefore signals inefficient removal. With `CS(=O)(=O)c1ccc([C@@H](CC2CCCC2)C(=O)Nc2nccs2)cc1` [Ro-281675], the clearance stood at 30 mL/min/kg.

System in a further series: not listed separately
Kind of series: Tmax in CD rat at 10 mg/kg, po. It counts as ADME, organism-based. Set-up: dose 10 mg/kg, route oral. Conditions: in vivo.
`CS(=O)(=O)c1ccc([C@@H](CC2CCCC2)C(=O)Nc2nccs2)cc1` [Ro-281675]: the Tmax stood at 3.3 h.

A further series relates to Pancreatic islet. Kind of series: […] of glucose-stimulated insulin secretion in C57BL/6J mouse isolated pancreatic islets cells after 4 to 5 days.
Conditions: not given
Regarding `CS(=O)(=O)c1ccc([C@@H](CC2CCCC2)C(=O)Nc2nccs2)cc1` [Ro-281675], the Activity entry is “Dose-dependent effect”.

A further series has as its system Mus musculus. The series can be described thus: Reduction in glucose AUC in C57BL/6J mouse at 50 mg/kg, po pretreated 30 mins by oral glucose tolerance test relative to control. It counts as functional, organism-based. Details: dose 50 mg/kg.
Conditions: not given
In short, it runs like this: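 Male C57BL/6J mice got a single oral 50 mg/kg dose and underwent an oral glucose tolerance test. Fasting glucose and glucose tolerance were compared with vehicle-treated animals. Values are mean ± STD, n = 6 per time point; Student's t test, P < 0.05.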
For the compound `CS(=O)(=O)c1ccc([C@@H](CC2CCCC2)C(=O)Nc2nccs2)cc1` [Ro-281675], the outcome was Active.

System in another series: not listed separately
Kind of series: AUC (0 to infinity) in CD rat at 10 mg/kg, po. It counts as ADME, organism-based. Details: time infinity, dose 10 mg/kg, route oral. Conditions: plasma.
Compound `CS(=O)(=O)c1ccc([C@@H](CC2CCCC2)C(=O)Nc2nccs2)cc1` [Ro-281675] yielded an AUC(0-inf) of 5150 ng·h/mL.

System in another series: not listed separately
Kind of series: Volume of distribution at steady state in CD rat at 5 mg/kg, iv. Type of series: ADME, organism-based. Set-up: dose 5 mg/kg, route intravenous. The conditions noted are these: in vivo, read-out: Vdss.
For the compound `CS(=O)(=O)c1ccc([C@@H](CC2CCCC2)C(=O)Nc2nccs2)cc1` [Ro-281675], the Vd was determined as 2.16 L/kg.

System in the next series: not listed separately
The series can be described thus: AUC (0 to infinity) in CD rat at 30 mg/kg, po. Type of series: ADME, organism-based. Details: time infinity, dose 30 mg/kg, route oral. Conditions: plasma.
As to `CS(=O)(=O)c1ccc([C@@H](CC2CCCC2)C(=O)Nc2nccs2)cc1` [Ro-281675], the area under the curve AUC(0-inf) amounted to 51700 ng·h/mL.

System in a further series: not listed separately
The series can be described thus: Cmax in CD rat at 10 mg/kg, po. Type of series: ADME, organism-based. Set-up: dose 10 mg/kg, route oral. The conditions noted are these: in vivo.
In turn, `CS(=O)(=O)c1ccc([C@@H](CC2CCCC2)C(=O)Nc2nccs2)cc1` [Ro-281675] had a Cmax of 1140 µg/mL.
